The record followed here is ChEMBL document CHEMBL1132185, “3-O-Desacyl monophosphoryl lipid A derivatives: synthesis and immunostimulant activities” (J Med Chem, 1999).

The species named for data set [1] is Oryctolagus cuniculus. Description: Minimum pyrogenic dose(MPD) was determined. Type of data set: functional. Put shortly: (§1)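 USP three-rabbit pyrogen test in New Zealand white rabbits (female, 1.5–5.0 kg). Stocks were 100 µg/mL in 10% aq EtOH, diluted in D5W and given into the marginal ear vein at 3 mL/kg. Rectal temperature was taken every 30 min for 3 h and the maximum rise over baseline recorded per rabbit. MPD is the dose giving a three-rabbit total rise ≥1.2 °C.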

A short description of data set [2]: Ability to induce iNOS gene expression assessed in an in vitro system utilizing peritoneal exudate cells(PEC) from Propionibacterium acnes-primed mice. Particulars: Mus musculus; read-out: ED50 (the source's name). Type of data set: functional. A digest of the protocol: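 ICR mice (female, 4-8 weeks) primed i.p. on day 0 with 1 mg heat-killed P. acnes in 0.2 mL saline; peritoneal exudate cells harvested day 4, adhered at 2 × 10^5 cells/well, nonadherent cells washed off. Test materials at various concentrations, in quadruplicate, in RPMI-1640 with 10% FCS for 24 h at 37 °C. Supernatant nitrite measured by Griess reaction; ED50 from nonlinear curve fit.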

The nature of data set [3]: (§2) lethal toxicity produced when compound is administered along with […] (iv). It is filed as organism-based. Particulars: in vivo.
Data set [4] deals with Oryctolagus cuniculus. In words: Total temperature rise in three rabbits at a dose of 10 ug/kg. Type of data set: functional. Put shortly: as §1
Data set [5] can be described thus: as §2. It is filed as organism-based, Homo sapiens. Particulars: mouse, in vivo.
Data set [6] deals with Tumor necrosis factor (Homo sapiens) (UniProt P01375). In words: Relative ex vivo cytokine induction in human whole blood stimulated with 10 ug/mL (done by ELISA) for Tumor necrosis factor alpha. It is filed as functional, tissue-based. A digest of the protocol: (§3)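 Heparinized whole blood from one healthy human volunteer, 0.45 mL, was mixed with 0.05 mL PBS (pH 7.4) containing test compound. It was incubated 4 h at 37 °C with shaking, then diluted with 1.5 mL PBS and centrifuged. Supernatant TNF-α and IL-1β were quantified in duplicate by sandwich ELISA.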
Chain of Tumor necrosis factor (Homo sapiens) (P01375 whole entry): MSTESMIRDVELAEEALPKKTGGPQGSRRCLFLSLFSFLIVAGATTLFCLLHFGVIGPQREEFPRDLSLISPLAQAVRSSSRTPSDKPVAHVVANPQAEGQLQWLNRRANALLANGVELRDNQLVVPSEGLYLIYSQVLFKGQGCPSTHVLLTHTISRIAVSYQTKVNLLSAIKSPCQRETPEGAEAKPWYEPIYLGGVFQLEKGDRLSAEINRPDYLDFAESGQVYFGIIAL
On the technique in general: In an ELISA, binding on a coated surface is turned into a signal by an enzyme label.

For data set [7], the species on record is Homo sapiens. Description: Relative ex vivo cytokine induction in human whole blood stimulated with 10 ug/mL (done by ELISA)for Interleukin (IL1-beta). Type of data set: functional. A digest of the protocol: as §3
Data set [8] is filed under the species Mus musculus. In words: Adjuvant activity was assessed by measuring tetanus toxoid-specific antibody responses in serum of mice immunised. (evaluated as IgG1). Type of data set: functional. Put shortly: (§4)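 Mice immunised on day 0 and day 21 with tetanus toxoid (2 μg per 2 mL emulsion) plus test article in 2.5% oil-water emulsion (12% lecithin-squalene oil phase; 0.1% Tween 80-saline aqueous phase). Controls received toxoid in 2.5% oil-water vehicle. Sera were taken from the orbital plexus 14 days after the second injection, diluted 2-fold ×11 from 1:200 and tested individually by toxoid-coated ELISA. Values are test titer/vehicle control titer.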

For data set [9], the species on record is Mus musculus. Description: Adjuvant activity was assessed by measuring tetanus toxoid-specific antibody responses in serum of mice immunised. (evaluated as total Ig). It is filed as functional. Put shortly: as §4
Data set [10] is filed under the species Mus musculus. In words: Adjuvant activity was assessed by measuring tetanus toxoid-specific antibody responses in serum of mice immunised. (evaluated as IgG2a). It is filed as functional. Put shortly:
as §4

The species entered for data set [11] is Mus musculus. Description: Adjuvant activity was assessed by measuring tetanus toxoid-specific antibody responses in serum of mice immunised. (evaluated as IgG2b). Type of data set: functional. Put shortly:
as §4

As for `CCCCCCCCCCC[C@H](CC(=O)NC1C(O)OC(COC2OC(CO)C(OP(=O)(O)O)C(OC(=O)C[C@@H](CCCCCCCCCCC)OC(=O)CCC)C2NC(=O)C[C@@H](CCCCCCCCCCC)OC(=O)CCC)C(O)C1O)OC(=O)CCC.CCN(CC)CC` (some centres undefined), in [1], the MPD amounted to 10 µg/kg. In addition, the EC50 in [2] is over 10000 ng/mL. Besides, the LD50 in data set [3] worked out at 4.5 µg. In data set [4], the Fever response is 1.5 °C.
Regarding `CCCCCCCCCCCC(=O)O[C@H](CCCCCCCCCCC)CC(=O)NC1C(O)OC(COC2OC(CO)C(OP(=O)(O)O)C(OC(=O)C[C@@H](CCCCCCCCCCC)OC(=O)CCCCCCCCCCC)C2NC(=O)C[C@@H](CCCCCCCCCCC)OC(=O)CCCCCCCCCCC)C(O)C1O.CCN(CC)CC` (some centres undefined), in data set [5], the LD50 came to 0.04 µg. In addition, the MPD in data set [1] is under 2.5 µg/kg. Also, the values for the Induction in [6] and in [7] were 4.6 and 2.9, respectively. Further, in data set [2], the EC50 was 1 ng/mL. Moreover, the Fever response in data set [4] is 5.3 °C.
In the case of `CCCCCCCCCCC[C@H](CC(=O)NC1C(O)OC(COC2OC(CO)C(OP(=O)(O)O)C(OC(=O)C[C@@H](CCCCCCCCCCC)OC(=O)CCCCC)C2NC(=O)C[C@@H](CCCCCCCCCCC)OC(=O)CCCCC)C(O)C1O)OC(=O)CCCCC.CCN(CC)CC` (some centres undefined), the MPD in data set [1] stood at 10 µg/kg. The EC50 in [2] was over 10000 ng/mL. This compound showed an LD50 in data set [3] of 4 µg. In data set [4], this compound returned a Fever response of 1.7 °C.
In data set [1], `CCCCCCCCCCC[C@H](CC(=O)NC1C(O)OC(COC2OC(CO)C(OP(=O)(O)O)C(OC(=O)C[C@@H](CCCCCCCCCCC)OC(=O)CCCCCCC)C2NC(=O)C[C@@H](CCCCCCCCCCC)OC(=O)CCCCCCC)C(O)C1O)OC(=O)CCCCCCC.CCN(CC)CC` (some centres undefined) came in with an MPD of under 2.5 µg/kg. In [2], the EC50 was 0.3 ng/mL. Moreover, the LD50 in data set [3] was 0.2 µg. In addition, the Fever response in data set [4] is 3.9 °C.
With `CCCCCCCCCCCCCC(=O)O[C@H](CCCCCCCCCCC)CC(=O)NC1C(O)OC(COC2OC(CO)C(OP(=O)(O)O)C(OC(=O)C[C@@H](CCCCCCCCCCC)OC(=O)CCCCCCCCCCCCC)C2NC(=O)C[C@@H](CCCCCCCCCCC)OC(=O)CCCCCCCCCCCCC)C(O)C1O.CCN(CC)CC` (some centres undefined), in data set [5], the LD50 was 1 µg. Also, the MPD in data set [1] amounted to 15 µg/kg. The Induction stood at 1.7 in data set [6] and 3.4 in data set [7]. The Adjuvant activity in data set [8] was 4.5; in [9], 8.2; in [10], 14.6; in data set [11] it was 4.5. Also, the EC50 in data set [2] was found to be 5 ng/mL. The compound also displayed a Fever response in [4] of 0.3 °C.
The compound `CCCCCCCCCCCCCCCC(=O)O[C@H](CCCCCCCCCCC)CC(=O)NC1C(O)OC(COC2OC(CO)C(OP(=O)(O)O)C(OC(=O)C[C@@H](CCCCCCCCCCC)OC(=O)CCCCCCCCCCCCC)C2NC(=O)C[C@@H](CCCCCCCCCCC)OC(=O)CCCCCCCCCCC)C(O)C1O.CCN(CC)CC` (some centres undefined) came in with an LD50 in data set [5] of 1 µg. In [1], this compound showed an MPD of 15 µg/kg. Further, the Induction in [6] was 1.6; in [7], 1.4. Also, the EC50 in [2] worked out at 10 ng/mL. The compound also displayed a Fever response in [4] of 0.6 °C.
Consider `CCCCCCCCCCC[C@H](CC(=O)NC1C(O)OC(COC2OC(CO)C(OP(=O)(O)O)C(OC(=O)C[C@@H](CCCCCCCCCCC)OC(=O)CCCCCCCCC)C2NC(=O)C[C@@H](CCCCCCCCCCC)OC(=O)CCCCCCCCC)C(O)C1O)OC(=O)CCCCCCCCC.CCN(CC)CC` (some centres undefined), for which the LD50 in [5] was determined as 0.02 µg. Besides, the MPD in data set [1] is under 0.06 µg/kg. In addition, the Induction in data set [6] is 3; in [7], 7.3. Also, the Adjuvant activity stood at 2.4 in data set [8], 6.2 in data set [9], 6 in data set [10] and 4.3 in data set [11]. In addition, in [2], the EC50 worked out at 0.05 ng/mL. This compound also came in with a Fever response in data set [4] of 4.1 °C.
